Bioassay records: PubChem, several laboratories
SUMO1 PPI mod: SUMO1-SIM interaction modulation; 360,000 compounds, 0.33% hits; P63165; AID 602429; inhibition, % at 20 µM; SUMO1 binding to a labelled peptide, TR-FRET, 1 h; in the data active = inhibition above about 37%
DNMT1 inh: DNMT1 (human) enzyme inhibition; P26358; 360,000 compounds, 0.83% hits; inhibition (reported as % activation of signal), % at 10 µM; DNMT1 molecular beacon, Hinp1I cleavage, fluorescence; in the data active = inhibition above about 50%
STEP block: blocks human striatal-enriched tyrosine phosphatase | P54829 | recombinant STEP, OMFP fluorogenic substrate, fluorescence | inhibition, % at 20 µM | 360,000 compounds, 0.25% hits;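 active = inhibition at 20 µM, scaled per plate between control wells, above about 37%, limit read from the data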;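 also: 0% = DMSO with enzyme and substrate and 100% = substrate only without enzyme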
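Material: STEP (striatal-enriched tyrosine phosphatase) enzyme, cell-free | Medium: 50 mM Bis-Tris pH 6.0 with 2.5 mM DTT and 0.005% Tween 20 | Read-out: Percent inhibition scaled to no-enzyme and uninhibited-enzyme controls, plate-pattern corrected | Signal: Fluorescence read at 480 nm ex / 540 nm em | Times: 20 min reaction, room temperature, in the dark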
GRK2 inh: blocks RNA aptamer binding to human GRK2; bead flow cytometry, FAM-aptamer displacement from GRK2; inhibition of aptamer binding, % at 10 µM; 330,000 compounds, 0.59% hits; AID 488847;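 active = inhibition of aptamer binding above 40%, roughly 3 SD of noise, on plates passing a quality check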;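 also: median bead fluorescence of bound FAM aptamer so fluorescent compounds give negative values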
Target sequence (P25098 whole entry, looked up): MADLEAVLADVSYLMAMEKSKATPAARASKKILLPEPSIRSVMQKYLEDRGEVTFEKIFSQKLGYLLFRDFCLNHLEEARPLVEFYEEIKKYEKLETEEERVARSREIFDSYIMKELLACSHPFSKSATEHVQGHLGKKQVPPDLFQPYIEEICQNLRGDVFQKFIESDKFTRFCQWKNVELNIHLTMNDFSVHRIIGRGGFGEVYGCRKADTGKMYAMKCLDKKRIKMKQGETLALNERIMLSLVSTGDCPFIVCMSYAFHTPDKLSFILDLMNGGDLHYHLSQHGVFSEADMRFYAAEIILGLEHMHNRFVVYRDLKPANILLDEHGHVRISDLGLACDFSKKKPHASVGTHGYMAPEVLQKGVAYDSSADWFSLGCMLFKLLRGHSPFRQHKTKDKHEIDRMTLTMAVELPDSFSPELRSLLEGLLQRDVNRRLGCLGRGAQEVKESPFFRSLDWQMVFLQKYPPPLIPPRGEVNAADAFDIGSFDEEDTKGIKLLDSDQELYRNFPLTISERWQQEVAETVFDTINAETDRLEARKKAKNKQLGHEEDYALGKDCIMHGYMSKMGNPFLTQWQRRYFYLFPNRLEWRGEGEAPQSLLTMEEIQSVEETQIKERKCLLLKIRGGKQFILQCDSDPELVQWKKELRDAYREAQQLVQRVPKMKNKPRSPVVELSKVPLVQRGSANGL
LMPTP inh: LMPTP (human) inhibition; recombinant LMPTP-A, OMFP fluorogenic substrate, fluorescence intensity; inhibition, % at 20 µM; 360,000 compounds, 0.22% hits;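 active = compounds that cut the enzyme signal by at least half of the control window in the single-dose screen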;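 also: plate controls were DMSO wells with enzyme plus substrate for no effect and substrate without enzyme for full effect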
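material = LMPTP-A | quantity = 0.625 nM enzyme | reagent = OMFP substrate, 400 µM final | buffer or medium = Bis-Tris pH 6.0, DTT, detergent | detection = endpoint fluorescence intensity from OMFP dephosphorylation | dosing = single 20 µM dose | read-out basis = % inhibition relative to no-enzyme and uninhibited control wells | control set = no-enzyme and uninhibited controls | timing = 50 min at room temperature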
Scp-1 inhibitor: inhibitors of human Scp-1 phosphatase. Q9GZU7. Recombinant Scp1, phosphopeptide, malachite green phosphate absorbance. inhibition, % at 20 µM. 340,000 compounds, 0.88% hits;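 active = inhibition above about 50% at 20 µM, limit read from the data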;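 also: plate controls were DMSO wells with enzyme for no effect and wells lacking enzyme for full effect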
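Test system: SCP-1 phosphatase catalytic domain, residues 76-261 | Compound dosing: One concentration, 20 µM, with 1.0% DMSO | Schedule: 45 min room-temperature reaction, 5 min colour, 30 min stabiliser | Detection: Absorbance at 630 nm | Read-out basis: % inhibition of SCP-1 phosphate liberation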
Scp-1 conf: confirmation of human Scp-1 phosphatase inhibitors; recombinant SCP-1 catalytic domain, phosphate release, malachite green absorbance; AID 540281; shares compounds with Scp-1 inhibitor; 2,500 compounds, 61% hits; inhibition, % at 20 µM;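 also: plate controls were DMSO with enzyme for no effect and buffer wells lacking enzyme for full effect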
Scp-1 MG ctr: interferes with malachite green readout, flagging false Scp-1 hits; shares compounds with Scp-1 inhibitor; Colorimetric interference counterscreen, malachite green absorbance 630 nm; apparent inhibition (interference), % at 20 µM; 2,500 tested, under 10 active; AID 540313;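 also: compounds added after enzyme reaction finished so only phosphate colour detection is probed; plate controls were DMSO wells with completed Scp-1 reaction for no effect and substrate wells lacking enzyme for full effect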
Scp1 DSF: binds human Scp-1, shifting its melting temperature. thermal shift relative to vanadate control, % at 40 µM. 1,500 compounds, 25% hits. shares compounds with Scp-1 inhibitor. Recombinant SCP1, Sypro Orange thermal shift Tm. AID 540329;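 active = substances whose mean melting-temperature shift, as a percentage of the reference inhibitor's shift, reaches about 5.3%, limit read from the data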;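 also: 0% = Tm of DMSO wells and 100% = Tm with sodium orthovanadate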
DNMT1 inh conf: DNMT1 inhibition confirmation, single concentration | shares compounds with DNMT1 inh | DNMT1 molecular beacon HinP1I cleavage, fluorescence | inhibition, % at 10 µM | 2,300 compounds, 8% hits;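 active = average inhibition of at least 30% in the single-concentration confirmation test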
Beacon interf: shows spectral interference in the DNMT1 beacon assay; shares compounds with DNMT1 inh; DNMT1 molecular beacon spectral interference counterscreen, fluorescence 485/520; activation (fluorescence interference), % at 10 µM; 2,300 compounds, 1% hits; AID 602387;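 active = activation of at least 30% at 10 µM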;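 also: DNMT1 catalytic domain with a HinP1I cleavage step and a FAM/dabcyl DNA beacon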
STEP inh conf: confirmation of human STEP phosphatase inhibitors; shares compounds with STEP block; recombinant STEP, OMFP fluorogenic substrate, fluorescence; inhibition, % at 20 µM; 520 compounds, 32% hits; call rule not given here;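 also: 0% = enzyme with substrate plus DMSO and 100% = substrate without enzyme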
* hit, by the source's call; . = no result shown. The list is not random: actives were taken first. Their share in the collection is about 2.1%.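 The calls were made as follows, unless noted: active = inhibition of at least 30% at 20 µM; inactive = the rest.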

SMILES | SUMO1 PPI mod | DNMT1 inh | STEP block | GRK2 inh | LMPTP inh | Scp-1 inhibitor | Scp-1 conf | Scp-1 MG ctr | Scp1 DSF | STEP inh conf | others
COc1ccc(C2=NN(C(=O)CCCC(=O)O)C(c3cn(-c4ccccc4)nc3-c3ccccc3)C2)cc1 (stereo not drawn) | 10.7 | 1.9 | 69.8* | 0.0 | 38.8 | 96.7* | 85.9* | -9.0 | -35.3 | 13.5
O=C(Nc1ccc(F)cc1F)NC1CCN(Cc2c(F)cccc2Cl)CC1 | 3.6 | -0.7 | 4.0 | 0.0 | -1.9 | 5.3 | . | . | . | .
O=C(CCN1C(=O)/C(=C/c2ccc(Cl)cc2)SC1=S)Nc1ccc(C(=O)O)cc1 | -4.5 | 2.7 | 48.6* | 0.0 | 75.3* | 91.6* | 69.4* | -14.2 | -2.0 | 14.5
N=C1/C(=C\c2ccc(Br)o2)C(=O)N=C2SC(CC(=O)N3CCCCC3)=NN12 | 46.3* | 93.9* | 18.0 | 15.0 | 34.2 | 79.7* | 47.6* | -10.7 | 12.3* | . | DNMT1 inh conf=14.6;Beacon interf=6.1
COc1ccc(C)cc1NC(=O)CCc1ccc(S(=O)(=O)N2CCOCC2)cc1 | 2.5 | -0.5 | -4.8 | 6.0 | -0.1 | -7.6 | . | . | . | .
COCCn1c(N)c(C(=O)c2cccc(S(=O)(=O)N3CCCCCC3)c2)c(=O)[nH]c1=O | 3.4 | 3.8 | 1.6 | 1.0 | -1.1 | -0.1 | . | . | . | .
Cc1ccc(-c2nc(NC(=O)CSc3cc(C)c4ccccc4n3)ns2)cc1 | 24.9 | 89.9* | 69.9* | 2.0 | 66.4* | 106.0* | 83.6* | -9.0 | 0.8 | 49.9* | DNMT1 inh conf=3.2;Beacon interf=-4.1
Cc1c(Cc2ccccc2)c(=O)oc2c(C)c(OCC(=O)NCC3CCC(C(=O)O)CC3)ccc12 (stereo not drawn) | 5.0 | -1.8 | 64.8* | 1.0 | 46.1 | 85.3* | 55.7* | -17.5 | -33.5 | 29.0
O=C(COC(=O)c1c2c(nc3ccccc13)/C(=C/c1cccc([N+](=O)[O-])c1)CCC2)NC1CCS(=O)(=O)C1 (stereo not drawn) | -13.8 | -16.3 | -0.1 | 0.0 | 0.4 | 1.6 | . | . | . | .
Cc1c(CC(=O)NCCCCCC(=O)O)c(=O)oc2c(C)c3oc4c(c3cc12)CCCC4 | 2.0 | -1.1 | 97.2* | 1.0 | 18.2 | 94.4* | 93.7* | 1.4 | -10.8 | 89.4*
C=CCNC(=O)c1ccc(Cn2c(=S)[nH]c3cc4c(cc3c2=O)OCO4)cc1 | 17.0 | 1.3 | 47.3* | 34.0 | 49.3 | 85.7* | 57.6* | -18.3 | -21.6 | 6.0
C[C@H]1CCC(=O)N([C@H](CSc2ccc(Br)cc2)Cc2ccccc2)CC1 | 0.9 | 2.6 | 4.6 | 0.0 | 5.5 | -8.5 | . | . | . | .
COc1ccc(NC(=O)/C=C/c2ccco2)cn1 | -11.3 | 19.7 | 0.8 | 13.0 | 2.0 | 10.7 | . | . | . | .
O=C(CN1C(=O)C(=O)N(C2CCCC2)C1=O)NCCc1ccc(Cl)cc1Cl | 5.7 | 4.3 | -1.7 | 0.0 | -1.3 | 0.5 | . | . | . | .
CN(C(=O)CSc1nnnn1C)C1(C#N)CCCCC1 | 4.9 | 1.8 | 1.2 | 0.0 | -1.5 | -7.2 | . | . | . | .
